Columns and labels:
Assay type in all cases: functional
Mus musculus [1] = assay: Doubling of hotplate jump-latency activity in mouse after intra cerebro ventricular administration of the compound
Procedure, shortened: (§1)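 Male CF1 mice (18–23 g) dosed icv or sc; 15 min later placed singly on a copper hot plate held at 55 °C. Latency to jump recorded, cutoff 240 s. MED = minimum effective dose. ED200 = dose doubling jump latency.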

Mus musculus [2] = assay: Hot-plate jump-latency activity in mouse 15 minutes after subcutaneous administration; details: sc, 0.25 h, read-out: MED; procedure, shortened: as §1
Mus musculus [3] = assay: Stretching activity in male CF-1 mice, after the intra peritoneal administration of acetic acid and subcutaneous administration of compound; details: sc
Procedure, shortened: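 Male CF-1 mice (18–22 g), twelve per dose of agent or vehicle, dosed sc 15 min before ip 3% aqueous acetic acid at 10 mL/kg. Five minutes after irritant, stretching episodes counted over 10 min. ED50 derived from these counts.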

Mus musculus [4] = assay: Doubling of hotplate jump-latency activity in mouse after subcutaneous administration of the compound
Procedure, shortened: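 Male CF1 mice (18–23 g) dosed sc; 15 min later placed singly on copper hot plate held at 55 °C. Latency to jump off recorded, cutoff 240 s. ED200 is the dose doubling jump latency.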

Mus musculus [5] = assay: Tail-flick latency observed in CF-1 mice after the administration (3 mg/kg) followed by icv administration of DAEM ([D-Ala2,Met5]enkephalin)
Procedure, shortened: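 Male CF-1 mice (20–22 g) given test agent or vehicle sc, then immediately DAEM (1 μg) or vehicle icv. Tail-flick latency read 30 min later, cutoff 10 s; n = 10 per group.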

## O=C(O)CNC(=O)C(CS)Cc1ccccc1 (stereo not given) [THIORPHAN]
Mus musculus [1]
  ED200: 75 µg
Mus musculus [2]
  minimal effective dose: 100 mg/kg
Mus musculus [3]
  ED50: 38 mg/kg
Mus musculus [4]
  ED200: >100 mg/kg
Mus musculus [5]
  Reaction time: 7.5 s
